Results as given in ChEMBL document CHEMBL5653631, “A Potent and Selective ULK1 Inhibitor Suppresses Autophagy and Sensitizes Cancer Cells to Nutrient Stress” (iScience, 2018).

Legend:
[1] = target: T1, Inhibitor of nuclear factor kappa-B kinase subunit epsilon (Homo sapiens) (UniProt Q14164); test: Inhibition of human recombinant IKKe at 40 nM related to control ULK1
T1 sequence (whole entry): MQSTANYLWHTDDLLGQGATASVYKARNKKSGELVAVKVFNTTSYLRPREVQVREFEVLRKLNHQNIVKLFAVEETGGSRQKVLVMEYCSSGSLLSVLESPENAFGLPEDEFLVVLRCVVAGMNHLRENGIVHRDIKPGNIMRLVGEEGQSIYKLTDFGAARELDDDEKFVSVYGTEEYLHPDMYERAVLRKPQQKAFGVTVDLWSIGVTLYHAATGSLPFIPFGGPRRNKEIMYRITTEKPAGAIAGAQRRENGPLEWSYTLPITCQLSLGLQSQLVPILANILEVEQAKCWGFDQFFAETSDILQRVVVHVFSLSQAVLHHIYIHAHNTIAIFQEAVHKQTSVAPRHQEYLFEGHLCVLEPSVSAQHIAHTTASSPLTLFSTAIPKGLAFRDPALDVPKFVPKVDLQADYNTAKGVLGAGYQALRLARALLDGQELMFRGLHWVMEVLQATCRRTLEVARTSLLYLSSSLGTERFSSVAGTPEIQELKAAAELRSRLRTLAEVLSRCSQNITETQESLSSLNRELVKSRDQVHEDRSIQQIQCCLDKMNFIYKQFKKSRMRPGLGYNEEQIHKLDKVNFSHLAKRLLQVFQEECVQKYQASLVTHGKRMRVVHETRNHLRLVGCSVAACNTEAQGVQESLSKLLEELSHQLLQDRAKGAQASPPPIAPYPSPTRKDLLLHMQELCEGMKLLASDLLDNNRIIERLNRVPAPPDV

U2OS = test: Inhibition of autophagy in human U2OS cells assessed as BafA1-induced LC3B-II accumulation preincubated with compound for 3 hrs followed by BafA1 induction and measured after 1.5 hr under starvation condition by immunoblotting analysis; format: functional, cell-based; conditions: dose <= 5.0 µM, time 4.5 hrs
Summary of the method: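 U2OS cells kept 3 hr in full growth medium or HBSS-based starvation medium with or without inhibitor; BafA1-induced LC3B-II accumulation quantified by immunoblotting against β-actin.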

[2] = target: Receptor tyrosine-protein kinase erbB-2 (Homo sapiens) (UniProt P04626); test: Inhibition of human recombinant ErbB2 at 40 nM related to control ULK1
[3] = target: T2, MAP kinase-activated protein kinase 5 (Homo sapiens) (UniProt Q8IW41); test: Inhibition of human recombinant MAPKAPK5 at 15 nM in presence of ATP by radiometric assay relative to control
T2 sequence (whole entry): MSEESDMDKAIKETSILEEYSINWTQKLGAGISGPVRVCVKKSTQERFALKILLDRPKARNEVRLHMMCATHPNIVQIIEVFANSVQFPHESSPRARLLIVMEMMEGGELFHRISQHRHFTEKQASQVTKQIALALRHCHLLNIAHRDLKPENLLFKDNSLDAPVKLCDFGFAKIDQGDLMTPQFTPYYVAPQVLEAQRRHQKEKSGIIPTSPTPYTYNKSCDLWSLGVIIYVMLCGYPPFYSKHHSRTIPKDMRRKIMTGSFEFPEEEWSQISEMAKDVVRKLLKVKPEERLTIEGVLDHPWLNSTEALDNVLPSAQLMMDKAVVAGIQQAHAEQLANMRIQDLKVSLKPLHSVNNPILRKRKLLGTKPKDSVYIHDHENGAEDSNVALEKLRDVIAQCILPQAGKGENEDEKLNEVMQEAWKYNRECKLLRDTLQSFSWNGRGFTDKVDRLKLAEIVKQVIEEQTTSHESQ

[4] = target: T3, Serine/threonine-protein kinase DCLK2 (Homo sapiens) (UniProt Q8N568); test: Inhibition of human recombinant DCAMKL2 at 15 nM in presence of ATP by radiometric assay relative to control
T3 sequence (whole entry): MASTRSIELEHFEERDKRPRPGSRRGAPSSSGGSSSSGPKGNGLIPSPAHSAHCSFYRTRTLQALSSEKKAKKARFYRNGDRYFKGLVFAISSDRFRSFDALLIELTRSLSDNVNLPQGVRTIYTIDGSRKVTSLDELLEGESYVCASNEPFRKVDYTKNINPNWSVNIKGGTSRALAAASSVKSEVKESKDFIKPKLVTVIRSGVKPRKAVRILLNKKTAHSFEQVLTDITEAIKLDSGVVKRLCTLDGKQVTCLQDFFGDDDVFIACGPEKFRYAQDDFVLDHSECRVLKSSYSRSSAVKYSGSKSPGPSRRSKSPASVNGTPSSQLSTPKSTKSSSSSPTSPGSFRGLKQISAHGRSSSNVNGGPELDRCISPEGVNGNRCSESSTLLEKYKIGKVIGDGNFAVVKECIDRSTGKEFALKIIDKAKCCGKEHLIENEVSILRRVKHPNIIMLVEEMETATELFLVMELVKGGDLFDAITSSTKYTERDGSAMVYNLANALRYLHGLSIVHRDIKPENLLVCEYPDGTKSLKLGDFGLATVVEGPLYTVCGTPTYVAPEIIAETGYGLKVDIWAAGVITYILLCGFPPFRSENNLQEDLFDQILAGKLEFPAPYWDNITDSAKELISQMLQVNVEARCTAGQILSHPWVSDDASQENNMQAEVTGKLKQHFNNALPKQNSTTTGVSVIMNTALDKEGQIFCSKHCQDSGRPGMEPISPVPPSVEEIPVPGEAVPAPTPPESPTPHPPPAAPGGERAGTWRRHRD

[5] = target: Activated CDC42 kinase 1 (Homo sapiens) (UniProt Q07912); test: Inhibition of human recombinant ACK at 500 nM related to control ULK1
[6] = target: Serine/threonine-protein kinase MAK (Homo sapiens) (UniProt P20794); test: Inhibition of human recombinant MAK at 500 nM in presence of ATP by radiometric assay relative to control
[7] = target: Ephrin type-A receptor 7 (Homo sapiens) (UniProt Q15375); test: Inhibition of human recombinant EphA7 at 500 nM in presence of ATP by radiometric assay relative to control
Chain of Ephrin type-A receptor 7 (Homo sapiens) (Q15375 28-998 limits assumed): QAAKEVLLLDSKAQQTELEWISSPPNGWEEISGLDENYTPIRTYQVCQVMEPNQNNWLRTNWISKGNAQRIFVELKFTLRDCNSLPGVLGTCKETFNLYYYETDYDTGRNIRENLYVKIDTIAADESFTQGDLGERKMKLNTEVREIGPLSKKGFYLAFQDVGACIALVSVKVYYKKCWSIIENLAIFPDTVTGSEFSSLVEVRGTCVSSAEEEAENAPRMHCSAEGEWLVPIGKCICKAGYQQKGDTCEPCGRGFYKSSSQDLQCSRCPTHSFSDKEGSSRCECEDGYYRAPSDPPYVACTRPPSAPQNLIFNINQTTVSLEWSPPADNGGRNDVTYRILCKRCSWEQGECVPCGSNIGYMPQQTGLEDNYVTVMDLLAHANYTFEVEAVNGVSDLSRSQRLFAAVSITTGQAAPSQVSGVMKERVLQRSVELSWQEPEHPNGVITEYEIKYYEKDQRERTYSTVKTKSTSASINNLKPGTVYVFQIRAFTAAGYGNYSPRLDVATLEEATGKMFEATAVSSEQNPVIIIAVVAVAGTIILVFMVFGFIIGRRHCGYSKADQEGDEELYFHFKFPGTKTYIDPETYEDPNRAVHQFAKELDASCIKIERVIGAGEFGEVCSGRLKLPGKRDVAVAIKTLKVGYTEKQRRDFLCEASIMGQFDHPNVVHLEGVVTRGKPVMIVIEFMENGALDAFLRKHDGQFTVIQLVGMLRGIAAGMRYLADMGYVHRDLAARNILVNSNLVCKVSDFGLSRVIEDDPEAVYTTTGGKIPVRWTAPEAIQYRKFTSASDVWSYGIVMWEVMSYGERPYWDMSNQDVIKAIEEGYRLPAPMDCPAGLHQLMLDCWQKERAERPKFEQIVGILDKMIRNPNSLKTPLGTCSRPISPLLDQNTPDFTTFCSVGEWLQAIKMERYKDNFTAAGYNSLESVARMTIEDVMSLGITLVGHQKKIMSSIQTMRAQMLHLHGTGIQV

Chain of Serine/threonine-protein kinase MAK (Homo sapiens) (P20794 whole entry, looked up): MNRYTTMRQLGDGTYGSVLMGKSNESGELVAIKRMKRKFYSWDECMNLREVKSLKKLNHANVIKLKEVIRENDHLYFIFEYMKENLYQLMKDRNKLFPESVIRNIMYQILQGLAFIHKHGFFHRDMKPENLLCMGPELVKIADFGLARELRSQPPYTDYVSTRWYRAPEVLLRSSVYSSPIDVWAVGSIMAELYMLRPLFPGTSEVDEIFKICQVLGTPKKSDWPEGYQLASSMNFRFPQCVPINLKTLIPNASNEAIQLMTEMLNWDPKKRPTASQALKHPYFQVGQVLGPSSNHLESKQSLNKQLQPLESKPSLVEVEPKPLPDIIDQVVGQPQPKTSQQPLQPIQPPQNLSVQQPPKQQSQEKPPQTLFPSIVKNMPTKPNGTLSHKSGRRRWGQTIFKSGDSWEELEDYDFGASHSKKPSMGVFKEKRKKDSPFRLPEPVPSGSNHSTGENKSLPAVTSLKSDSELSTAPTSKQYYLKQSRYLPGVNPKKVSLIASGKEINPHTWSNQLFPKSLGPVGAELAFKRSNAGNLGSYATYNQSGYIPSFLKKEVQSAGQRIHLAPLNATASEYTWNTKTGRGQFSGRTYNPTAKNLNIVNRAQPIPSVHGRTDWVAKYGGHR
Chain of Activated CDC42 kinase 1 (Homo sapiens) (Q07912 whole entry, looked up): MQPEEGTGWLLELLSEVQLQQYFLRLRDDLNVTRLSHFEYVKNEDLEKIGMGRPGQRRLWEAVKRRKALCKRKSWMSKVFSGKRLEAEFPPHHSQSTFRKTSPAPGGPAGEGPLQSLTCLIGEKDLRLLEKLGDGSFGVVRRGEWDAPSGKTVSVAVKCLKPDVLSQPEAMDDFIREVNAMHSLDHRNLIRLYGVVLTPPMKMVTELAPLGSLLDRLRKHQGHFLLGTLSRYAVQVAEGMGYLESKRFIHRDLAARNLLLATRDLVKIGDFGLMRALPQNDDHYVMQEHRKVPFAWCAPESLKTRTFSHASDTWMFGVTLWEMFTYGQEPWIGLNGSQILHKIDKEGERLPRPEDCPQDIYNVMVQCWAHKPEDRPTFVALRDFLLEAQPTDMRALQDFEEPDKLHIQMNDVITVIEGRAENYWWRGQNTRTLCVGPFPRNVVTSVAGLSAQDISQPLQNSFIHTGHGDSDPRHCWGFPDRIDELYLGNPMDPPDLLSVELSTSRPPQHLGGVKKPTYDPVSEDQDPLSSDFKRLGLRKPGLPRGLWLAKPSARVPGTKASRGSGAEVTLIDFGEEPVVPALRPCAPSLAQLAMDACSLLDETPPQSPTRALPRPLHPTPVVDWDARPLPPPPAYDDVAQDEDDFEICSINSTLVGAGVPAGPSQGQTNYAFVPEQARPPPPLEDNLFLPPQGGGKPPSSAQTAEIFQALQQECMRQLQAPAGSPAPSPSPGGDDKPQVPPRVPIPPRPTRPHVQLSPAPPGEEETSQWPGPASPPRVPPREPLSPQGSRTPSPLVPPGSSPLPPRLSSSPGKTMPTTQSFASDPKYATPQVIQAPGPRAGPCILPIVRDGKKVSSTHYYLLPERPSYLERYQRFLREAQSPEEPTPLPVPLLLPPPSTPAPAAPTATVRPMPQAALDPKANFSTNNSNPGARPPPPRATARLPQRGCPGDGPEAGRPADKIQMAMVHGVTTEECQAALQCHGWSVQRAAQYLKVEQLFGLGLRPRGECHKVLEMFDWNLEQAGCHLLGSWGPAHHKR
Chain of Receptor tyrosine-protein kinase erbB-2 (Homo sapiens) (P04626 whole entry): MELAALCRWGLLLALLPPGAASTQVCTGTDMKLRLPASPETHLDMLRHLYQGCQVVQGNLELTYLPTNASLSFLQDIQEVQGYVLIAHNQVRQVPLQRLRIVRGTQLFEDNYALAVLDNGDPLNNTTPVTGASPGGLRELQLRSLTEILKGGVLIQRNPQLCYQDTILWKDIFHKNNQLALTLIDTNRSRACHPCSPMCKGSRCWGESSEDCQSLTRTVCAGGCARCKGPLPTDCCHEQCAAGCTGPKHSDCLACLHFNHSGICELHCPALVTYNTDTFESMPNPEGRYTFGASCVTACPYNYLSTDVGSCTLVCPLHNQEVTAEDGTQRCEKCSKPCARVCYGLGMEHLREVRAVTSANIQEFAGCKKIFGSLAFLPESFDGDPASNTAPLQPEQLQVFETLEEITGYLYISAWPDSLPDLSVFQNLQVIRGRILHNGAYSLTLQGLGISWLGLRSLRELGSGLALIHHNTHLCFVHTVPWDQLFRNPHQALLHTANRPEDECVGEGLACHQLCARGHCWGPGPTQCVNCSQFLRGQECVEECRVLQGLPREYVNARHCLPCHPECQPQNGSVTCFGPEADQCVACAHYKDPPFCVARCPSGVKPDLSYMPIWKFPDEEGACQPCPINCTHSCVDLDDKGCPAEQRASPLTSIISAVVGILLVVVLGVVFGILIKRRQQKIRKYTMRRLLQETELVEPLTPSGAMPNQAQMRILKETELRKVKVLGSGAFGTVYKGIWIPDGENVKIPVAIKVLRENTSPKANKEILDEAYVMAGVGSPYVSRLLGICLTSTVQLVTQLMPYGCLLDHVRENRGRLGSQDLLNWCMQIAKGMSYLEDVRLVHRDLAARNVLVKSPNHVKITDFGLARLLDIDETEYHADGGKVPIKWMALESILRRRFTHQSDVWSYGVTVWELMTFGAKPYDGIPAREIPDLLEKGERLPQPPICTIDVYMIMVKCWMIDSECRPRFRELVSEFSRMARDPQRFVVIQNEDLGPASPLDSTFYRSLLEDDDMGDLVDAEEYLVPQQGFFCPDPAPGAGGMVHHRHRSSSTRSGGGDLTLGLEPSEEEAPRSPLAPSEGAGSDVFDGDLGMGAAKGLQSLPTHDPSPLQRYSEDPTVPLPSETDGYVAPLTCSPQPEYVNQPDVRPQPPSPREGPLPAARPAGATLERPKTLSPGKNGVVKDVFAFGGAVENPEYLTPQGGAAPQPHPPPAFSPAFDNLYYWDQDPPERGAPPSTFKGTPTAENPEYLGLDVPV

Q: What does the source list for `O=C(N[C@@H](C1CC1)C(F)(F)F)c1cc(-c2cnn3cc(-c4ccc(F)cc4)cnc23)cs1`?
A: fold change (FC) [1]: 0.41; inhibition (U2OS): Dose-Dependent Effect; fold change (FC) [2]: 0

Q: Which inhibition [3] does the source give for `CC(C)[C@H](NC(=O)c1cc(-c2cnn3cc(-c4ccc(OCCN5CCCCC5)cc4)cnc23)cs1)C(F)(F)F` here?
A: The inhibition was 0%.

Q: What about the inhibition [4] of the same compound?
A: The inhibition was 12%.

Q: How did the fold change (FC) [5] turn out when `CNC(=O)c1ccccc1Oc1nc(Nc2cc(OC)c(OC)c(OC)c2)ncc1Br` was run?
A: The fold change (FC) was 0.42.

Q: And the inhibition [6]?
A: Its inhibition is 36%.

Q: And the inhibition [7]?
A: Its inhibition is 0%.
